Where a chain is given by its changes, count along the chain named.
Experiments:
[1] = system: scopolamine-induced deficits in contextual fear conditioning; assay: Contextual fear conditioning, scopolamine-induced deficit; assay type: in vivo; conditions: rat; for effect on acquisition of contextual fear conditioning response: 0.2 mg/kg s.c., 15 minutes prior to training, 0.2 mg/kg
Outline: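 Male Sprague–Dawley rats (380–420 g) were habituated to vehicle injections for 2 days. Test compound (1–10 mg/kg ip) was given 30 min before training, and scopolamine (0.2 mg/kg sc) or vehicle 15 min before. Training used two 1 s, 0.5 mA footshocks 2.5 min apart, with a vanilla odour cue. At 24 h, video-scored freezing over 7 min was expressed as percent. Groups had 3–4 rats; one-way ANOVA with Dunnett's test against vehicle/scopolamine.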

M1 = biological target: T1, M1 (Rattus norvegicus, UniProt P08482); assay: HTS confirmation concentration-response in M1-CHO cells; assay type: cell-based; conditions: for sensitivity to block by atropine: concentration series in the presence of atropine; for EC50: read-out: M1 EC50, from the DPI DMSO stock
T1 sequence (P08482 1-460): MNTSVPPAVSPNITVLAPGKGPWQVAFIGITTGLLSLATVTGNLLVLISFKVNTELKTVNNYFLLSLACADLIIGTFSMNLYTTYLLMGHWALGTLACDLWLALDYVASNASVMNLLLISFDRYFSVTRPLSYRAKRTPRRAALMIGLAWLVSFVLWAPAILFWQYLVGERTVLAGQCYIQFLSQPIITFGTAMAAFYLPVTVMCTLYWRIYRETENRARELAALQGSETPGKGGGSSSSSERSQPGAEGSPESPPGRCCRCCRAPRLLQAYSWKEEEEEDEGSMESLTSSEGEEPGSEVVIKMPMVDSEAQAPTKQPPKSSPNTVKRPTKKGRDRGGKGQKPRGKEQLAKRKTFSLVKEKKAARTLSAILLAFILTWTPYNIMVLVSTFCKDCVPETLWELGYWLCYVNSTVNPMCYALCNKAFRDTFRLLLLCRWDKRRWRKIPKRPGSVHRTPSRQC

rM1 receptor = biological target: T2, rM1 receptor (Rattus norvegicus, UniProt P08482); assay: Calcium mobilization assay, CHO-K1 cells stably expressing rM1; assay type: cell-based; conditions: for EC50: read-out: M1 EC50; for M1 potency and efficacy (SAR statement): substitution around the benzyl ring
T2 sequence (P08482 1-460): T1 sequence (P08482 1-460)

hM2 = biological target: T3, hM2 (Homo sapiens, UniProt P08172); assay: Calcium mobilization assay, agonist mode, M2; assay type: cell-based; conditions: up to 30 μM
T3 sequence (P08172 1-466): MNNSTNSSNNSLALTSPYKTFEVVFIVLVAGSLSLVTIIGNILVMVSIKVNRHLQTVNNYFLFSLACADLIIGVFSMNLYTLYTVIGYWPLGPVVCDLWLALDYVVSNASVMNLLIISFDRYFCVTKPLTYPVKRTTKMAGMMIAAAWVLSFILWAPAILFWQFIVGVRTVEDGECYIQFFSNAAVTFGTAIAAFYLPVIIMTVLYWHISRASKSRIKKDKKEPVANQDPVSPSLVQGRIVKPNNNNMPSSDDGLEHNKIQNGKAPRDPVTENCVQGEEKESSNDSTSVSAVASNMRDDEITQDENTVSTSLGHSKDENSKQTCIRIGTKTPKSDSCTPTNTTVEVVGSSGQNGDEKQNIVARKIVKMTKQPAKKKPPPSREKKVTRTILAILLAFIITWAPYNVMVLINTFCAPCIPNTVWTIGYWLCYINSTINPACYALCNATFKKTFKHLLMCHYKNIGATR
Outline: (§1)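 CHO-K1 cells stably expressing hM2/Gqi5 or rM4/Gqi5 (6 × 10^4 cells/well), or hM3 or hM5 (5 × 10^4 cells/well), were cultured overnight at 37 °C in 5% CO2. Cells were loaded with 2 μM Fluo-4 AM for 1 h at 37 °C in HBSS with 20 mM HEPES and 2.5 mM probenecid, pH 7.4. Eight-point test compound concentration series were added at 19 s of a 130 s read. Calcium flux was read as fluorescence fold over basal.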

hM3 = hM3 (Homo sapiens, UniProt P20309); assay: Calcium mobilization assay, agonist mode, M3; assay type: cell-based; conditions: up to 30 μM
Chain of hM3 (P20309 whole entry): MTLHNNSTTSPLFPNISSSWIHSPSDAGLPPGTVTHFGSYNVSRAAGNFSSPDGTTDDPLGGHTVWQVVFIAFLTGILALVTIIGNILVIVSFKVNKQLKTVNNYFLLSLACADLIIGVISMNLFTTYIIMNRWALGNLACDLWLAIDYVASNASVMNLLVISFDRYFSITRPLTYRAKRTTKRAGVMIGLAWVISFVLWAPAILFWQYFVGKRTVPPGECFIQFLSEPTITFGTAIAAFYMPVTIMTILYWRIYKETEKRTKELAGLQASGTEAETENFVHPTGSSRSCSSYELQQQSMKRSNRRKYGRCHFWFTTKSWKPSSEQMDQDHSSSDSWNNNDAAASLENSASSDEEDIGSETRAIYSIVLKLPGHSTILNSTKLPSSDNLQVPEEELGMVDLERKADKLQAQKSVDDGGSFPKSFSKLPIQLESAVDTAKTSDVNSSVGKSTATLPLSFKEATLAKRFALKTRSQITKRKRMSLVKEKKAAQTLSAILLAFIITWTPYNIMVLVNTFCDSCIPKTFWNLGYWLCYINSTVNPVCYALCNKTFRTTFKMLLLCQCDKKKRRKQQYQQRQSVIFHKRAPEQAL
Outline: as §1

rM4 = biological target: T4, rM4 (Rattus norvegicus, UniProt P08485); assay: Calcium mobilization assay, agonist mode, M4; assay type: cell-based; conditions: up to 30 μM
T4 sequence (P08485 1-478): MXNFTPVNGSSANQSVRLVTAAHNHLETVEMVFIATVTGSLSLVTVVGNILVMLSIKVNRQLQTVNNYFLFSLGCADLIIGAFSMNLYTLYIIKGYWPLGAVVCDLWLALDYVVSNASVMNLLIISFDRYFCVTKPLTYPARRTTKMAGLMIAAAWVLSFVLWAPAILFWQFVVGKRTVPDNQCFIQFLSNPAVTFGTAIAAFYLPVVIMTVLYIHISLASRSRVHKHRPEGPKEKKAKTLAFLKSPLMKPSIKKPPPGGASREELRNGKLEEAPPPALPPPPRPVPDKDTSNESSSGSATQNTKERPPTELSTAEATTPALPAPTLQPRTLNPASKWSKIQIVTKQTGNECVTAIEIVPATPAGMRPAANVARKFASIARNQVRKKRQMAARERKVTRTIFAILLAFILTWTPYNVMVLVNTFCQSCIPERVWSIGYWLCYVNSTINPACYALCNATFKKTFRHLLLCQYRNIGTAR
Outline: as §1

hM5 = biological target: T5, hM5 (Homo sapiens, UniProt P08912); assay: Calcium mobilization assay, agonist mode, M5; assay type: cell-based; conditions: up to 30 μM
T5 sequence (P08912 1-532): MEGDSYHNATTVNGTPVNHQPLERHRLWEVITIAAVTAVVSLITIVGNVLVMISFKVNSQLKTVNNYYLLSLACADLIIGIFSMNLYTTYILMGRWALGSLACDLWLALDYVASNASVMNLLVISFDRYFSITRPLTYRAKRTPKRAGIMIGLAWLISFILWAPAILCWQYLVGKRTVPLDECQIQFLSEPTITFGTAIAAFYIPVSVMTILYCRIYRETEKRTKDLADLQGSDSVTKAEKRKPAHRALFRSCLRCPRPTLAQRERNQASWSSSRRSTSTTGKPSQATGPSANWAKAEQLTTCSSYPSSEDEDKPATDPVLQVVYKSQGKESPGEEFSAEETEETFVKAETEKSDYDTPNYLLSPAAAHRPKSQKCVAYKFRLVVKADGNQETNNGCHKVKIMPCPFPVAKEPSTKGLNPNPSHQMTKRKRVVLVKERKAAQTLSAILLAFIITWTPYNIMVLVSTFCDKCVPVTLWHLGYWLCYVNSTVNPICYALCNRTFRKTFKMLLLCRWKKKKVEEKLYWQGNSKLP
Outline: as §1

rM1 Y381A = biological target: T6, rM1 Y381A (Rattus norvegicus, UniProt P08482, Y381A); assay: Calcium mobilization in rM1 Y381A; assay type: cell-based; conditions: for potency at M1 Y381A compared with WT M1: M1Y381A CHO cells vs WT M1 CHO cells
T6 sequence (P08482 1-460 Y381A): T1 sequence (P08482 1-460) with Y381A

M2 = biological target: T7, M2 (Homo sapiens, UniProt P08172); assay: Antagonism of EC80 ACh response, calcium mobilization, M2; assay type: cell-based; conditions: read-out: M2 antagonism IC50; attenuation of EC80 ACh response
T7 sequence (P08172 1-466): T3 sequence (P08172 1-466)

M5 = biological target: T8, M5 (Homo sapiens, UniProt P08912); assay: Antagonism of EC80 ACh response, calcium mobilization, M5; assay type: cell-based; conditions: read-out: M5 antagonism IC50; attenuation of EC80 ACh response
T8 sequence (P08912 1-532): T5 sequence (P08912 1-532)

Aqueous solubility = assay type: physicochemical; conditions: water
[2] = Plasma-brain exposure profile PK study; assay type: in vivo; conditions: rat
Outline: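 Test compound was dissolved in sterile water at 5 mg/mL and dosed at 10 mg/kg ip in male Sprague–Dawley rats (225–250 g). Plasma and brain were collected at 0.5, 1, 2, 4 and 8 h, with three rats per time point. Brains were homogenized 1:3 in PBS, and samples were extracted by acetonitrile/0.1% formic acid precipitation with internal standard. Quantification was by LC-MS/MS SRM (10–2000 ng/mL calibration), with noncompartmental analysis.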

[3] = rM1 CHO-K1, calcium mobilization

## CN1[C@@H]2C[C@@H](OC(=O)[C@H](CO)c3ccccc3)C[C@H]1[C@@H]1O[C@@H]12 [scopolamine]
[1]
  effect on acquisition of contextual fear conditioning response: significant disruption
[1]; listed as Scopolamine
  effect on acquisition of contextual fear conditioning response: robust disruption

## CCOC(=O)N1CCC(NCCNC(=O)c2cccs2)CC1 [VU0177548]
M1; M1-CHO vs M4/Gqi5 CHO cells
  selectivity for M1 vs. M4: > 50 fold
M1
  sensitivity to block by atropine: sensitive to block by atropine
  EC50: ~1000 nM
rM1 receptor; [3]
  EC50: 1740 nM
hM2
  agonist activity at M2: no alteration was detected in baseline
hM3
  agonist activity at M3: no alteration was detected in baseline
rM4
  agonist activity at M4: no alteration was detected in baseline
hM5
  agonist activity at M5: no alteration was detected in baseline
rM1 Y381A; rM1 Y381A cells
  rM1 Y381A AChmax (maximal efficacy): 44.69 % max
rM1 Y381A; read-out: rM1 Y381A EC50, rM1 Y381A cells
  EC50: 1230 nM

## Cc1ccccc1CN1CCC(N2CCC(n3c(=O)[nH]c4ccccc43)CC2)CC1 [TBPB]
M2
  IC50: 1100 nM
M5
  IC50: 10100 nM

## CCOC(=O)N1CCC(NCCNC(=O)c2cccc(OC)c2)CC1.O=C(O)C(F)(F)F [VU0360014]
rM1 receptor
  M1 potency and efficacy (SAR statement): retaining substantial potency and efficacy

## CCOC(=O)N1CCC(NCCNC(=O)c2ccccc2Cl)CC1 [VU0207811]
M1
  sensitivity to block by atropine: sensitive to block by atropine
  EC50: ~1000 nM
rM1 receptor; [3]
  EC50: 804 nM
hM2
  agonist activity at M2: no alteration was detected in baseline
hM3
  agonist activity at M3: no alteration was detected in baseline
rM4
  agonist activity at M4: no alteration was detected in baseline
hM5
  agonist activity at M5: no alteration was detected in baseline
rM1 Y381A; rM1 Y381A cells
  rM1 Y381A AChmax (maximal efficacy): 45.80 % max

## CCOC(=O)N1CCC(NCCNC(=O)c2ccc(F)cc2)CC1.O=C(O)C(F)(F)F [VU0359993]
rM1 receptor
  M1 potency and efficacy (SAR statement): retaining substantial potency and efficacy

## Clc1ccc2c(c1)N=C(N1CCNCC1)c1ccccc1N2 [NDMC, N-desmethylclozapine, reference compound]
rM1 Y381A
  potency at M1 Y381A compared with WT M1: potency similar to that observed in cells expressing WT M1

## CCOC(=O)N1CCC(NCCNC(=O)c2ccccc2C)CC1 [VU0357017, ethyl 4-(2-(2-methylbenzamido)ethylamino)piperidine-1-carboxylate]
rM1 receptor; [3]
  ACh Max efficacy: 80.52 % ACh Max
hM2
  agonist activity at M2: no activity
hM3
  agonist activity at M3: no activity
rM4
  agonist activity at M4: no activity
hM5
  agonist activity at M5: no activity
rM1 Y381A
  potency at M1 Y381A compared with WT M1: potencies similar to those observed in WT M1 CHO cells
Aqueous solubility
  solubility: > 25 mg/mL
[2]; male, Sprague-Dawley, brain and plasma, ip, 10 mg/kg
  Kp: 1.46
[2]; 10 mg/kg i.p., brain
  brain level: 4338.90 ± 1071.20 ng/mL
[2]; 10 mg/kg i.p., plasma
  plasma level: 1053.49 ± 276.03 ng/mL
[2]; i.p. administration
  central penetrance: centrally-penetrant
[1]; 10 mg/kg i.p., scopolamine 0.2 mg/kg s.c., p < 0.05
  reversal of scopolamine-induced deficits in contextual fear conditioning: significant reversal

## CCOC(=O)N1CCC(NCCNC(=O)c2cccc(F)c2)CC1.O=C(O)C(F)(F)F [VU0359995]
rM1 receptor
  M1 potency and efficacy (SAR statement): retaining substantial potency and efficacy

From article PMC3180826 (ACS chemical neuroscience, 2010)
